The list is not random: actives were taken first. Their share in the collection is about 1.7%.
ARNT-TACC3 inh: ARNT/TACC3 interaction disruption. AlphaScreen His-ARNT PAS-B/GST-TACC3 binding, luminescence; TACC3 fragment carries E629A point mutation. inhibition, % at 9.99 µM. hit rate 0.66% among 390,000. AID 623870;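 active = mean inhibition of replicates at least 50% and at least half of replicates each reaching 50%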;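 note: 0% = complete ARNT plus TACC3 wells and 100% = ARNT alone without TACC3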
CAL PDZ FP-1: inhibitors of human CAL PDZ peptide binding; Q9HD26; purified CAL PDZ, TMR-peptide fluorescence polarization, 1 h; inhibition, % at 24.9 µM; hit rate 0.92% among 300,000; AID 602252;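 active = mean inhibition of at least 30% with at least half of replicates also reaching 30%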;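 note: 0% = DMSO neutral control and 100% = excess unlabeled competitor peptide PRC23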
Rce1 inh: inhibitors of yeast Ras-converting enzyme | calls only | Q03530 | hit rate 0.27% among 290,000 | yeast membranes, quenched prenylated peptide cleavage fluorescence;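 active = fall in fluorescence gain of 50% or more versus controls, with final raw signal at or below 3038400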;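 note: plate controls were neutral control wells for no effect and wells lacking membranes for full effect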
Target sequence (Q03530 whole entry, looked up): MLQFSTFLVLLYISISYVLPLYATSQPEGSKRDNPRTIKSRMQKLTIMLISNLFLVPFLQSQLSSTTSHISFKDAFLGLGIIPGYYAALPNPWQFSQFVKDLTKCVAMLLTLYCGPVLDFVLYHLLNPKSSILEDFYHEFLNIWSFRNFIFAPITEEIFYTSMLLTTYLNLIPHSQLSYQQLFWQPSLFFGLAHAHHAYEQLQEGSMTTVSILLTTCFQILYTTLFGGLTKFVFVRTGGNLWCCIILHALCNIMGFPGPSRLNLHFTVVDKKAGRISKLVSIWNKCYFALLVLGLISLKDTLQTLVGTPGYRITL
CAL PDZ FP-2: inhibitors of human CAL PDZ peptide binding | purified CAL PDZ, TMR-peptide fluorescence polarization, 1 h | AID 504414 | Q9HD26 | inhibition, % at 20 µM | hit rate 0.02% among 330,000;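 active = highest replicate inhibition of at least 40%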;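 note: plate controls were DMSO neutral control wells for no effect and unlabeled competitor peptide control wells for full effect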
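System: purified tagged CAL PDZ domain construct (CerCALP). Schedule: 1 h incubation at room temperature before polarization reading. Medium: 25 mM sodium phosphate pH 7.4, 150 mM NaCl, TCEP, IgG, Thesit. Read-out: percent inhibition from loss of millipolarization. Measured by: FP readout, S and P plane fluorescence. Probe or stimulus: fluorescent TMR peptide probe.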
AI-2 QS modul: modulates the Vibrio harveyi AI-2 quorum sensing system; Vibrio harveyi JMH597 AI-2 luminescence/OD600 ratio, 9 h; stronger effect = lower value; strain lacks LuxN and CqsS sensors; 0 = neutral-control median; activity change, % at 7.5 µM; hit rate 0.4% among 300,000; in the data active = activity change below about -75%, passing the limit was not always enough;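 note: luminescence divided by OD600 gain over 9 h not by final OD600 alone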
An asterisk follows results filed as active; i = inactive; ? = inconclusive; / = not tested or not shown; + = active, no number.

SMILES	ARNT-TACC3 inh	CAL PDZ FP-1	Rce1 inh	CAL PDZ FP-2	AI-2 QS modul
CC(=O)Nc1ccc(NC(=O)C(C)OC(=O)CCN=C2NS(=O)(=O)c3ccccc32)cc1 (centres undefined)	-4	-3	i	-3	16
C[C@@H]1CN([C@@H](C)CO)C(=O)c2cc(NC(=O)Nc3ccccc3)ccc2O[C@@H](C)CCCCO[C@@H]1CN(C)Cc1ccc(C(=O)O)cc1	-6	/	/	/	/
CC1(CC(=O)N/N=C/c2cc(Br)c(O)cc2O)OCCO1	75*	-4	i	-2	68
O=S(=O)(c1ccc(F)cc1)c1nc(-c2ccco2)oc1Nc1ccccc1	2	0	i	-3	8
O=C(NNC(=S)NC(=O)c1cccnc1)c1ccc(F)cc1	28	-3	i	0	-84*
CCCc1cc(=O)oc2cc(OCC(=O)NCCCN3CCCC3=O)ccc12	2	/	i	1	13
NC(N)=N/N=C/c1cc([N+](=O)[O-])ccc1O	7	-2	i	0	8
CCCC(=O)Nc1ccc(N2CCN(C(=O)CCC)CC2)cc1	-1	39*	i	-1	10
COc1cc(/C=C/C(=O)OCC(=O)c2ccc[nH]2)cc(OC)c1OC	-5	40*	/	0	/
Cc1ccc(NC(=O)CCc2nc(-c3cccs3)no2)c(Br)c1	-3	/	i	0	10
COC(=O)c1c(NC(=O)Cc2ccccc2)sc2c1CCN(C(C)C)C2	2	/	i	0	24
CCC(=O)Oc1cccc(C(=O)Nc2cccc(NC(=O)c3ccco3)c2)c1	/	44*	i	-3	-4
S=C(NCc1ccco1)Nc1cc(-c2ccccc2)[nH]n1	2	-3	i	-4	-81*
COc1ccc(CNC(=O)Nc2cccs2)cc1OC	4	-8	i	-1	28
O=C1/C(=C/c2cccnc2)Oc2cc(OS(=O)(=O)c3ccc(F)cc3)ccc21	60*	-2	i	/	-1
O=C(C[C@@H]1C[C@H]2c3cc(NC(=O)NC4CCCCC4)ccc3O[C@H]2[C@@H](CO)O1)NCc1ccccc1	-12	/	/	/	/
COc1cccc(NC(=S)Nc2cc(C)cc(C)n2)c1	1	0	i	0	17
CN(C)C(=O)c1ccc(NC(=O)c2ccc(-c3ccc(Cl)cc3)o2)cc1	-29	62*	/	-3	/
CC1CCC/C(=C\Nc2ccccc2C(=O)O)C1=O (centres undefined)	-9	-3	+	0	48
c1ccc(-c2csc(Nc3nc(N4CCOCC4)nc(N4CCOCC4)n3)n2)cc1	3	49*	i	0	17
CC(=O)Nc1cccc(C(=O)N/N=C/c2cccc(C)n2)c1	12	6	i	/	5
c1ccc2c(-c3nnc(SCc4cn5ccccc5n4)o3)c[nH]c2c1	-4	-5	i	-4	19
C=CCNC(=S)N/N=C(\C)c1ccccn1	59*	-3	i	0	-1
Nc1ccc2c(C(F)(F)F)cc(C(F)(F)F)nc2n1	14	-2	+	-2	-7
CCNC(=O)C[C@@H]1CC[C@@H]2[C@H](COc3ccc(NC(=O)Nc4ccc(F)cc4)cc3C(=O)N2C)O1	-5	/	/	/	/
SMILES	ARNT-TACC3 inh	CAL PDZ FP-1	Rce1 inh	CAL PDZ FP-2	AI-2 QS modul
O=C(Nc1ccc(F)cc1)N1CCCN(c2ccc(C(F)(F)F)cn2)CC1	-1	/	i	-3	7
Cc1c(NC(=O)c2ccc(-c3ccccc3)cc2)cccc1C(=O)O	-8	-5	i	0	20
CCOC(=O)C1=C(C)N=c2s/c(=C/c3cccc([N+](=O)[O-])c3O)c(=O)n2C1c1ccccc1 (centres undefined)	60*	-2	i	0	13
O=C(NNC(=O)c1ccccn1)c1ccc(OC(F)F)cc1	71*	-3	/	2	/
COc1ccc(OCC(=O)N/N=C/c2cccc3cccnc23)cc1	77*	/	i	-2	21
Cc1ccc(C(=O)N/C(=C/c2ccco2)C(=O)NCCCn2ccnc2)cc1	49*	-2	i	0	21
NC(=O)NC(CC(=O)NNC(=O)c1ccccn1)c1ccccc1Cl (centres undefined)	31	109*	/	1	/
Cc1ccc(NC(=O)CN2CCCC2c2cccn2C)c(Br)c1 (centres undefined)	-1	39*	/	-1	/
Cc1cc(C)nc(N/N=C/c2cc3c(cc2[N+](=O)[O-])OCO3)n1	-4	/	i	0	4
C[C@@H]1CN([C@@H](C)CO)C(=O)c2cc(NC(=O)Nc3cccc4ccccc34)ccc2O[C@@H]1CN(C)C(=O)Nc1ccc(C(F)(F)F)cc1	-1	/	/	/	/
O=C(Nc1cccc(Cl)c1)c1nc[nH]c1C(=O)NCc1ccccc1	7	1	/	-1	/
COc1ccccc1N1CCN(CC(=O)c2ccc(F)cc2)CC1	3	-3	i	-1	23
O=C(Nc1ccccc1)N1CCCC1c1cccs1 (centres undefined)	-3	/	i	1	3
O=C(O)C1C2C=CC(C2)C1C(=O)NCCCN1CCCC1=O (centres undefined)	-21	/	i	0	12
O=C(Cc1cc(=O)[nH]c(=O)[nH]1)N1CCN(C(=O)c2ccco2)CC1	-3	/	i	0	2
C[C@H](NC(=O)N1CCn2c1nc1ccccc12)C(=O)NCC1CCCO1 (some centres undefined)	2	4	i	-1	5
O=C(c1cc(COc2ccccc2)on1)N1CCCC(CN2CCOCC2)C1 (centres undefined)	1	53*	i	-1	16
CC(C)NCC(O)COCCOc1ccc(Br)cc1 (centres undefined)	-5	-1	+	-2	25
COc1ccc(NC(=O)NC2(C)CCS(=O)(=O)C2)cc1 (centres undefined)	0	63*	i	-2	12
CC(C)Cc1nnc(NC(=O)CCC(=O)N2CCN(c3ccc(F)cc3)CC2)s1	3	41*	i	-1	14
C=C1CCC2C(C)(C)[C@@H](O)CC[C@@]2(C)[C@@H]1COc1ccc2ccc(=O)oc2c1 (some centres undefined)	-12	-2	i	1	-14
O=C1C2C3C=CC(C3)C2C(=O)N1Nc1ccccc1 (centres undefined)	-7	0	i	0	25
COC(=O)c1ccccc1NC(=O)Cn1cnc2c(cnn2-c2ccccc2)c1=O	2	/	i	0	15
O=C(NC1CCCC1)C(c1ccccn1)N(Cc1ccc(F)cc1)C(=O)c1csnn1 (centres undefined)	1	51*	i	-1	21
N#Cc1nc(/C=C/c2ccccc2)oc1NCCCN1CCOCC1	-15	36*	?	0	16
COc1ccc(CN2CC(=O)N(c3ccccc3OC)C2=S)cc1OC	/	-4	i	-1	4
C[C@H]1CCCCO[C@@H](CN(C)Cc2ccncc2)[C@@H](C)CN([C@@H](C)CO)C(=O)c2cc(NS(=O)(=O)c3ccc(Cl)cc3)ccc2O1	4	/	/	/	/
CCc1ccc(C(=O)Nn2cnc3ccccc3c2=O)cc1	-9	-6	i	-1	-80*
Cc1nc2ncccn2c1-c1csc(Nc2ccccc2)n1	58*	0	i	-2	9
